For data set [1], the target named is T1, OATP-B (SLCO2B1, OATP2B1) (Homo sapiens, UniProt O94956).
T1 sequence (O94956 whole entry): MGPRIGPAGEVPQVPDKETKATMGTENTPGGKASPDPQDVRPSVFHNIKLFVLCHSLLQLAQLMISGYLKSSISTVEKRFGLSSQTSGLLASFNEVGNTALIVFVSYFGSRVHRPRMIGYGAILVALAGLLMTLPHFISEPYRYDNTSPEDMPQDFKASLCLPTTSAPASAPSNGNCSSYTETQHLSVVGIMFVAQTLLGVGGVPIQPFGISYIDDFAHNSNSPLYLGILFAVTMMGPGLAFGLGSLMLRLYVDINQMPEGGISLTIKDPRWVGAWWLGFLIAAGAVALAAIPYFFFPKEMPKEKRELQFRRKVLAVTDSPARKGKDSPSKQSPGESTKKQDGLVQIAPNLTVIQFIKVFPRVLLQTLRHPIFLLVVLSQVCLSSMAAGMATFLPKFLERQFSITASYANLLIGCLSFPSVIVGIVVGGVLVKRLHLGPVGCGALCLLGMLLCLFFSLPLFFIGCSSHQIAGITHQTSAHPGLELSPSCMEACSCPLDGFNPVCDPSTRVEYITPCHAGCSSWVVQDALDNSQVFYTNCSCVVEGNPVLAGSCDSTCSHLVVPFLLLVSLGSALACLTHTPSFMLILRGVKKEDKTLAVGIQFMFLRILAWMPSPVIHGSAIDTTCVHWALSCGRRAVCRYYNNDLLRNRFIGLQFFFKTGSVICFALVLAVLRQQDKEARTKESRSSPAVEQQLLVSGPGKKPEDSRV
The data set can be described thus: TP_TRANSPORTER: inhibition of E1S uptake (E1S: 0.00476 uM, citric acid: 10000 uM) in OATP-B-expressing HEK293 cells. It is filed as functional, cell-based. Further details: scale not given: the % may be the effect or the level left. Conditions: probe E1S (0.00476 uM), read-out: Activity. Summed up: (§1)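 HEK293 cells transfected with pcDNA3/OATP-B or empty vector (mock) by calcium phosphate, harvested 40-48 h later and suspended. Preincubated 20 min at 37°C at pH 7.4, then [3H]estrone-3-sulfate (4.76 nM) uptake for 10 min at 37°C in MES-buffered medium, pH 5.5. Cells separated by silicone oil centrifugal filtration and counted by scintillation. Mock-corrected uptake given as % of no-inhibitor control; mean ± S.E.M., n=3 or 4.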

For data set [2], the target named is T1, OATP-B (SLCO2B1, OATP2B1). The data set can be described thus: TP_TRANSPORTER: inhibition of E1S uptake (E1S: 0.00476 uM, lactic acid: 10000 uM) in OATP-B-expressing HEK293 cells. The data set is classed as functional, cell-based. On the set-up: scale not given: the % may be the effect or the level left. Conditions: probe E1S (0.00476 uM), read-out: Activity. Summed up: as §1

The target of data set [3] is T2, Solute carrier organic anion transporter family member 2B1 (Homo sapiens, UniProt O94956).
T2 sequence (O94956 whole entry): T1 sequence (O94956 whole entry)
The data set can be described thus: TP_TRANSPORTER: uptake (pH 7.4) in OATP-B-expressing HEK293 cells. The data set is classed as functional, cell-based. Conditions: hek293, pH 7.4.

Data set [4] concerns the target T2, Solute carrier organic anion transporter family member 2B1. In words: TP_TRANSPORTER: uptake (pH 5.5) in OATP-B-expressing HEK293 cells. The data set is classed as functional, cell-based. Conditions: hek293, pH 5.5.
Data set [5] has as its target T1, OATP-B (SLCO2B1, OATP2B1). The data set can be described thus: TP_TRANSPORTER: inhibition of E1S uptake (E1S: 0.00476 uM, phthalic acid: 10000 uM) in OATP-B-expressing HEK293 cells. Conditions: probe E1S (0.00476 uM), read-out: Activity. The data set is classed as functional, cell-based. Further details: scale not given: the % may be the effect or the level left. Summed up: as §1

Data set [6] addresses T1, OATP-B (SLCO2B1, OATP2B1). In words: in vitro. Conditions: HEK293 cells expressing OATP-B, probe E1S (0.00476 uM).
In data set [7] the target is T1, OATP-B (SLCO2B1, OATP2B1). The data set can be described thus: in vitro. Conditions: HEK293 cells expressing OATP-B, probe E1S (0.00476 uM). This is another data set of the same source.
Data set [8] addresses T1, OATP-B (SLCO2B1, OATP2B1). The data set can be described thus: TP_TRANSPORTER: inhibition of E1S uptake (E1S: 0.00476 uM, oxalic acid: 10000 uM) in OATP-B-expressing HEK293 cells. On the set-up: scale not given: the % may be the effect or the level left. It is filed as functional, cell-based. Conditions: probe E1S (0.00476 uM), read-out: Activity. The gist of the method: as §1

Data set [9] deals with T1, OATP-B (SLCO2B1, OATP2B1). The data set can be described thus: TP_TRANSPORTER: inhibition of E1S uptake (E1S: 0.00476 uM, benzoic acid: 10000 uM) in OATP-B-expressing HEK293 cells. The data set is classed as functional, cell-based. Further details: scale not given: the % may be the effect or the level left. Conditions: probe E1S (0.00476 uM), read-out: Activity. Summed up: as §1

Turning to `O=C(O)CC(O)(CC(=O)O)C(=O)O` [CITRIC ACID], in data set [1], the activity at 10000 uM was 97.7%.

For the compound `C[C@@H](O)C(=O)O` [D-LACTIC ACID], the activity at 10000 uM in data set [2] stood at 85.6%.

With `C[C@]12CC[C@@H]3c4ccc(OS(=O)(=O)O)cc4CC[C@H]3[C@@H]1CCC2=O` [ESTRONE SULFURIC ACID], the Activity entry in data set [3] is “substrate [+]”.

Take `CC[C@H](C)C(=O)O[C@H]1C[C@H](O)C=C2C=C[C@H](C)[C@H](CC[C@@H](O)C[C@@H](O)CC(=O)O)[C@H]21` [PRAVASTATIN]: the Activity result in data set [4] is “substrate [+]”.

For `O=C(O)c1ccccc1C(=O)O` [PHTHALIC ACID], the activity at 10000 uM in data set [5] is 42.7%.

Take `O=C(O)c1cccnc1` [NIACIN]: the activity at 10000 uM in [6] turned out to be 59.7%.

Regarding `CC(=O)O` [ACETIC ACID], the activity at 10000 uM in [7] was determined as 86.1%.

As to `O=C(O)C(=O)O` [OXALIC ACID], the activity at 10000 uM in data set [8] came to 83.9%.

As to `O=C(O)c1ccccc1` [BENZOIC ACID], the activity at 10000 uM in data set [9] came out at 56.1%.
